Source: ChEMBL document CHEMBL1275331, “Discovery of a novel 5-HT(3) antagonist/5-HT(1A) agonist 3-amino-5,6,7,8-tetrahydro-2-{4-[4-(quinolin-2-yl)piperazin-1-yl]butyl}quinazolin-4(3H)-one (TZB-30878) as an orally bioavailable agent for irritable bowel syndrome” (J Med Chem, 2010)
Calls of active or inactive are those of the source. No cut-off for these calls is given here.

What was measured:
Rattus norvegicus = experiment: Induction of 5HT1A receptor-mediated behavioral activity in rat assessed as appearance of flat body posture at 10 mg/kg, iv after 30 mins; format: functional, organism-based; design: dose 10 mg/kg
Method in brief: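 Rats were conditioned to test procedures over 2 weeks and acclimated to the test cage for 1 h. Vehicle was saline containing diluted HCl. Lower lip retraction and flat body posture were scored on a 0–3 scale at 5, 10, 20 and 30 min after dosing.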

D(1A) dopamine receptor = D(1A) dopamine receptor (Homo sapiens, UniProt P21728); experiment: Displacement of [3H]SCH23390 from human recombinant dopamine D1 receptor
Chain of D(1A) dopamine receptor (P21728 whole entry): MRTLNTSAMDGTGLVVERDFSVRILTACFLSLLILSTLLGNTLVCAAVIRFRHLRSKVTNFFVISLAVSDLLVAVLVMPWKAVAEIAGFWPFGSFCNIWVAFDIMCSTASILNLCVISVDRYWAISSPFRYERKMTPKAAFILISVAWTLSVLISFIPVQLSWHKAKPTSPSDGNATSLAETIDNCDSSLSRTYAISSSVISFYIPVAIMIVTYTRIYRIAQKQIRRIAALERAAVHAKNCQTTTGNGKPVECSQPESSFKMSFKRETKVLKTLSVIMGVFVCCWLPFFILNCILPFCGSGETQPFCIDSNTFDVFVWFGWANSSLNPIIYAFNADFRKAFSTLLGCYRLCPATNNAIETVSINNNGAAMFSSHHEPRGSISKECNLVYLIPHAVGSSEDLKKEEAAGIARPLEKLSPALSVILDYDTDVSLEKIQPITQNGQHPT

Mu-type opioid receptor = Mu-type opioid receptor (Homo sapiens, UniProt P35372); experiment: Displacement of [3H]DAMGO from human recombinant mu opioid receptor
Chain of Mu-type opioid receptor (P35372 whole entry): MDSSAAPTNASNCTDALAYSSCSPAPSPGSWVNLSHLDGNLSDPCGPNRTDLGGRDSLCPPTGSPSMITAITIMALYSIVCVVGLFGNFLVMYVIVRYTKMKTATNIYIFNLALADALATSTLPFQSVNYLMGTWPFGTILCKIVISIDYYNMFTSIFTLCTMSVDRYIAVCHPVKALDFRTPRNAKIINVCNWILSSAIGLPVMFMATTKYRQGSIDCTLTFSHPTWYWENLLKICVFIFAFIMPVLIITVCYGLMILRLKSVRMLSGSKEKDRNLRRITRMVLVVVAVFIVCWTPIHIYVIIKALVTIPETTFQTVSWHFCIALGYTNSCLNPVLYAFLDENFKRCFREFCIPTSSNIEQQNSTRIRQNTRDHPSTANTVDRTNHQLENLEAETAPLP

[1] = Drug level in Sprague-Dawley rat brain at 3 mg/kg, po after 2 hrs by HPLC analysis; format: ADME, organism-based; design: dose 3 mg/kg, route oral; settings: read-out: Drug uptake
Method in brief: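 Total compound concentration was measured in brain and blood at 2, 4 and 8 h after a single oral 3 mg/kg dose. Brain/blood ratio was also derived. Values are mean ± SD of three rats.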

D(2) dopamine receptor = D(2) dopamine receptor (Homo sapiens, UniProt P14416); experiment: Displacement of [3H]spiperone from human recombinant dopamine D2 receptor
Chain of D(2) dopamine receptor (P14416 whole entry): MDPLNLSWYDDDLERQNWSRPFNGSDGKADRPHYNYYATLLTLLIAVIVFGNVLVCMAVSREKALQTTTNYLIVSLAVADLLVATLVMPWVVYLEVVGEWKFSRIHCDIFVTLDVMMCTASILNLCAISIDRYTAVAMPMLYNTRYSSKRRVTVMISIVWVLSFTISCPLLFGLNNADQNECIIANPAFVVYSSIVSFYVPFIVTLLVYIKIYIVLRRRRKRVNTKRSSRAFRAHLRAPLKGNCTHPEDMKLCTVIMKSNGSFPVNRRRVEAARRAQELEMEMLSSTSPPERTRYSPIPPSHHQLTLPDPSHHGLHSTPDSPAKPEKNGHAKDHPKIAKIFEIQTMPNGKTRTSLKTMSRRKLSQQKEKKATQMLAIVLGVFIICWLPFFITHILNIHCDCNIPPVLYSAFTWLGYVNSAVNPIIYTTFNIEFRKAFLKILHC

Adenosine receptor A2a = Adenosine receptor A2a (Homo sapiens, UniProt P29274); experiment: Displacement of [3H]CGS21680 from human recombinant adenosine A2A receptor
Chain of Adenosine receptor A2a (P29274 whole entry): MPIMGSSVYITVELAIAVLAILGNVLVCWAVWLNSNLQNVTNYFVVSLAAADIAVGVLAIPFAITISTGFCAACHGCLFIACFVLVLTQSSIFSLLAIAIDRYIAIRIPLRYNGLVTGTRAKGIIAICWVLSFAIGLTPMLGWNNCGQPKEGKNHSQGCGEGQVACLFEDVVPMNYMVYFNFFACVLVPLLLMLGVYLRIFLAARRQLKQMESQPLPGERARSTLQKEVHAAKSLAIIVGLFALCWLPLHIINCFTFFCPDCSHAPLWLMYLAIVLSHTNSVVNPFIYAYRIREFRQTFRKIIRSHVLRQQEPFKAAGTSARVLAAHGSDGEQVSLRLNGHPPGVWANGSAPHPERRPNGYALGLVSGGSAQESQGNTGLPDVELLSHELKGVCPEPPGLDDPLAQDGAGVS

[2] = target: 5-hydroxytryptamine receptor 6 (Homo sapiens, UniProt P50406); experiment: Displacement of [3H]LSD from human recombinant 5HT6 receptor
Chain of 5-hydroxytryptamine receptor 6 (P50406 whole entry): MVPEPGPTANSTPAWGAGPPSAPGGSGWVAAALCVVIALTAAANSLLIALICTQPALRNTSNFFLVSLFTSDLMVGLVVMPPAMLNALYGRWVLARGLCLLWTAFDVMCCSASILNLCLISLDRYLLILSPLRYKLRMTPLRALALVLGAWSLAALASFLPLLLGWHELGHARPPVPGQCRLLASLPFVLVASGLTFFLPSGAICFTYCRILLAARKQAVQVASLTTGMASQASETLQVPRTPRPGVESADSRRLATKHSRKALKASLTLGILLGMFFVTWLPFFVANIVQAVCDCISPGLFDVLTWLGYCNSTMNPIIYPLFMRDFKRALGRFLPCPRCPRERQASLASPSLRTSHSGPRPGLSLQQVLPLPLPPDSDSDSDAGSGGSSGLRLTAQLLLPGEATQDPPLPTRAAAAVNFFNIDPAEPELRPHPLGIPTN

[3] = Ratio of drug level in brain to blood in Sprague-Dawley rat at 3 mg/kg, po after 8 hrs; format: ADME, organism-based; design: dose 3 mg/kg, route oral
Method in brief: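 Rats dosed 3 mg/kg orally; total compound levels measured in brain and blood at 2, 4 and 8 h, brain/blood ratio derived. Mean ± SD of three rats.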

[4] = target: 5-hydroxytryptamine receptor 7 (Homo sapiens, UniProt P34969); experiment: Displacement of [3H]LSD from human recombinant 5HT7 receptor
Chain of 5-hydroxytryptamine receptor 7 (P34969 whole entry): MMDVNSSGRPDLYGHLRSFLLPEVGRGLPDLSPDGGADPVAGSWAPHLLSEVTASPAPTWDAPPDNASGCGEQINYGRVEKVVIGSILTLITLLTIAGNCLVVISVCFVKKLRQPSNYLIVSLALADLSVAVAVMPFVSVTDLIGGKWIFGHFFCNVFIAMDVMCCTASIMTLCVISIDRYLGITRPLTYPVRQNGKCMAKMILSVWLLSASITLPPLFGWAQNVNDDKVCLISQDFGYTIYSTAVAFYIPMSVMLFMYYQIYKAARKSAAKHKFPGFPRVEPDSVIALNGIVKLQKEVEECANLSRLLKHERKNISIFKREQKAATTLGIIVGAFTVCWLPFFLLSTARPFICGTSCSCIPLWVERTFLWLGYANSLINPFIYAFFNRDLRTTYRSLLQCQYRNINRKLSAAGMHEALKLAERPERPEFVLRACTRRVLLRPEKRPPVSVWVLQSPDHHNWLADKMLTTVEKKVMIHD

[5] = target: T1, 5-hydroxytryptamine receptor 3A (Cavia porcellus) (UniProt O70212); experiment: Inhibition of 5HT3 receptor-mediated contraction of guinea pig ileum at 0.1 umol/L after 20 mins relative to control; format: tissue-based
T1 sequence (whole entry): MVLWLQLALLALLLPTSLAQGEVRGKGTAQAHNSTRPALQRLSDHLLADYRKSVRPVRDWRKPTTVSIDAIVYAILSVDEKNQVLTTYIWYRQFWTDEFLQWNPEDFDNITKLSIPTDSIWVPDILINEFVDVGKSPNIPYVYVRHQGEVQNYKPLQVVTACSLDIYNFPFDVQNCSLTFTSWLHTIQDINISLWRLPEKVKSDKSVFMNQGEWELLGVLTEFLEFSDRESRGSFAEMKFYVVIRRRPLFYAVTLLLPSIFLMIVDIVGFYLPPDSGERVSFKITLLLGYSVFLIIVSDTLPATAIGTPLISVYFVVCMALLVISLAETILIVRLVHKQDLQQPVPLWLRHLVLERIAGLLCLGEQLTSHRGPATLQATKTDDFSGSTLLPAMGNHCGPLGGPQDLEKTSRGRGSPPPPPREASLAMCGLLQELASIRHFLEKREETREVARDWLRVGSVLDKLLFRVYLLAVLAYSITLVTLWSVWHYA
Method in brief: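 Ileum strips in Tyrode solution at 37 °C, gassed 5% CO2/95% O2, isotonic contractions under 1 g load. After at least 3 stable contractions to 10 μM 2-methyl-5-HT, tissue exposed to compound or DMSO vehicle for 20 min, then 10 μM 2-methyl-5-HT re-added; contraction expressed as % inhibition of control.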

[6] = target: Beta-1 adrenergic receptor (Homo sapiens, UniProt P08588); experiment: Displacement of [3H](-)CGP12177 from human recombinant beta-1 adrenergic receptor
Chain of Beta-1 adrenergic receptor (P08588 whole entry): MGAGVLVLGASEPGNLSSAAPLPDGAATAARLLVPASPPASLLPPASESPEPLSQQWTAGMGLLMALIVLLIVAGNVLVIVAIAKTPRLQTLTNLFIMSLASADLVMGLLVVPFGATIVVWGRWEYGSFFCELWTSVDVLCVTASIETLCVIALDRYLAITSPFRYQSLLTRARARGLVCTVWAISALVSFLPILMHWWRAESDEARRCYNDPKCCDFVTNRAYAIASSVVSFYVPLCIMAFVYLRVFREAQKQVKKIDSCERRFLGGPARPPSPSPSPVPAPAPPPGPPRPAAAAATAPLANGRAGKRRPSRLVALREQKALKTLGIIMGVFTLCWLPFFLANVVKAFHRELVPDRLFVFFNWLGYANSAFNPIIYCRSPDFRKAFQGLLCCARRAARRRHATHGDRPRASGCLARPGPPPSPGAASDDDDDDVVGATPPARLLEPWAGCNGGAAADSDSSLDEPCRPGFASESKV

Histamine H1 receptor = Histamine H1 receptor (Homo sapiens, UniProt P35367); experiment: Displacement of [3H]pyrilamine from human recombinant histamine H1 receptor
Chain of Histamine H1 receptor (P35367 whole entry): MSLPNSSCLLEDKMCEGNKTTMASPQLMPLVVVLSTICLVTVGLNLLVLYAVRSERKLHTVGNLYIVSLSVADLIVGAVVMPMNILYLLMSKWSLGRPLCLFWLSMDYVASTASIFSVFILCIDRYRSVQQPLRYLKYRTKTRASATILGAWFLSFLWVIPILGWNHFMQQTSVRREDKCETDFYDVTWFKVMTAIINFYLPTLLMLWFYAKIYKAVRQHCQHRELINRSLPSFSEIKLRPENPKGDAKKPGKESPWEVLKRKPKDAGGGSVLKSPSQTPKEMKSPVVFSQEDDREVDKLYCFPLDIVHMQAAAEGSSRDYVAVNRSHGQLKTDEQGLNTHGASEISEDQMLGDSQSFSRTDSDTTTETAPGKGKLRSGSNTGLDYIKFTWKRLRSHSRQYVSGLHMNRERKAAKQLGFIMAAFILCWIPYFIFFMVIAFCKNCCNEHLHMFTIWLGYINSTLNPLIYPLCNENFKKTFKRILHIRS

[7] = target: T2, 5-hydroxytryptamine receptor 1A (Homo sapiens, UniProt P08908); experiment: Displacement of [3H]8-OH-DPAT from human 5HT1A receptor expressed in CHO cells by liquid scintillation counting; format: cell-based
T2 sequence (P08908 whole entry): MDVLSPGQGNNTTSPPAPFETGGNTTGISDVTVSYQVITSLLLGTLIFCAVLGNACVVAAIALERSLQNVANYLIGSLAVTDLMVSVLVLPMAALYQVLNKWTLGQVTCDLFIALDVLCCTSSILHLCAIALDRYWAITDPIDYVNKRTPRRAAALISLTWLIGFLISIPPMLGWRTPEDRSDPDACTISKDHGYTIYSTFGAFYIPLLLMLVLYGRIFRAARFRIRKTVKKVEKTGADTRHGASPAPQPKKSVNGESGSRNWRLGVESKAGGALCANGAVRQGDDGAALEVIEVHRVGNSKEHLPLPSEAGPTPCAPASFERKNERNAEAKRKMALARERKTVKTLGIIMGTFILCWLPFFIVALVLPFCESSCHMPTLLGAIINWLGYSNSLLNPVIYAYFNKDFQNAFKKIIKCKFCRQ
Method in brief: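 CHO-cell membranes with human 5-HT1A were incubated with 0.25 nmol/L [3H]8-OH-DPAT (final) for 60 min at 27 °C. Buffer: 50 mM Tris-HCl, 10 mM MgSO4, 0.5 mM EDTA, 0.1% ascorbic acid, pH 7.4. Compound came from 270 μmol/L DMSO stock, diluted in buffer. Filtration was through GF/C presoaked in 0.3% polyethyleneimine, with two cold Tris washes. Run in duplicate or triplicate; percent inhibition of binding calculated.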

[8] = target: Adrenergic receptor alpha-2 (Rattus norvegicus, UniProt P22086+P19328+P22909); experiment: Displacement of [3H]RX821002 from rat cerebral cortex alpha2 adrenergic receptor; format: tissue-based
[9] = target: T2, 5-hydroxytryptamine receptor 1A; experiment: Agonist activity at human cloned 5HT1A receptor expressed in CHO cells assessed as stimulation of [35S]GTPgammaS binding after 30 mins by liquid scintillation counting; format: functional, cell-based
Method in brief: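 Membranes from CHO cells expressing human 5-HT1A were diluted in 20 mM HEPES/3 mM MgCl2/120 mM NaCl, pH 7.4. They were preincubated with 20 μM GDP and test drug for 20 min at 30 °C, then held on ice for 15 min. [35S]GTPγS (100 pM) was added for 30 min at 30 °C. Samples were filtered, washed with cold HEPES/MgCl2 buffer, and bound radioactivity counted; EC50 and Emax reported.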

IC50 (D(1A) dopamine receptor): > 1000 nM
IC50 (Mu-type opioid receptor): > 1000 nM
concentration at 2 h [1]: 160 nM
IC50 (D(2) dopamine receptor): > 1000 nM
IC50 (Adenosine receptor A2a): > 1000 nM
IC50 [2]: > 1000 nM
Kp at 8 h [3]: 6.54
IC50 [4]: 1000 nM
inhibition [5]: 70.4%
IC50 [6]: > 1000 nM
IC50 (Histamine H1 receptor): 1000 nM
IC50 [7]: 1.4 nM
IC50 [8]: > 1 ×10⁻⁶ mol/L
EC50 [9]: 22.3 nM
Compound: Nn1c(CCCCN2CCN(c3ccc4ccccc4n3)CC2)nc2c(c1=O)CCCC2
Activity (Rattus norvegicus): Active
